Experimental data taken from ChEMBL document CHEMBL4689842, “EUbOPEN Chemogenomics Library wave 1” (2021).
Several values for one entry are separate records, joined by “and”; a condition that tells them apart may be missing. Equal values may be shown once.

Experiments:
Type in all cases: toxicity, cell-based
Fibroblast [1] = assay: Multiplex assay against human fibroblast; details: 10 µM, compound concentration 10 uM
Procedure, shortened: (§1)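 Cells stained live at seeding with Hoechst33342, BioTracker Green Microtubule Cytoskeleton Dye, MitoTracker Red and Annexin V Alexa Fluor 680 were imaged on a CQ1 microscope at 37°C and 5% CO2 after compound addition. Their classification by CellPathfinder machine-learning gating ran from Hoechst high-intensity objects versus normal cells, to healthy, pyknosed or fragmented nuclei among normal cells, to mitotic or apoptotic among pyknosed cells. Tubulin, mitochondrial-mass and membrane-permeability phenotypes are per cents of healthy-nucleus cells.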

HEK-293T [2] = assay: Multiplex assay against HEK293T; details: human, 10 µM, compound concentration 10 uM; procedure, shortened: as §1;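 as to Population Tubulin-Different-Phenotype (%): share of the cells with healthy nuclei that show this phenotype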
U2OS [3] = assay: Multiplex assay against U2OS; details: human, 10 µM, compound concentration 10 uM; procedure, shortened: as §1
HEK-293T [4] = assay: Incucyte cell viability with HEK293T; details: human, 10 µM, compound concentration 10 uM; also: filed as whole numbers so only -1 and 0 and 1 occur
Fibroblast [5] = assay: Incucyte cell viability with human fibroblast; details: 10 µM, compound concentration 10 uM; also: filed as whole numbers so only -1 and 0 and 1 occur
U2OS [6] = assay: Incucyte cell viability with U2OS; details: human, 10 µM, compound concentration 10 uM; also: filed as whole numbers so only -1 and 0 and 1 occur
[7] = 0 h, replicate number 1, timepoint 0 hours
[8] = 6 h, replicate number 1, timepoint 6 hours
[9] = 12 h, replicate number 1, timepoint 12 hours
[10] = 18 h, replicate number 1, timepoint 18 hours
[11] = 24 h, replicate number 1, timepoint 24 hours

Cc1cc(NC(=O)c2cccc(S(F)(F)(F)(F)F)c2)cc(-n2ccn3nc(-c4cccnc4)cc23)c1 [BAY-309]
Population Apoptotic (%) (Fibroblast [1]; 12 h, replicate 1): 72% and 60%
Population Fragmented Nuclei (%) (Fibroblast [1]; 12 h, replicate 1): 29% and 25%
Population Healthy Nuclei (%) (Fibroblast [1]; 12 h, replicate 1): 45% and 52%
Population Hoechst High Intensity Objects (%) (Fibroblast [1]; 12 h, replicate 1): 11% and 13%
Population Mitochondria Different-Phenotype (%) (Fibroblast [1]; 12 h, replicate 1): 16% and 14%
Population Mitotic Cells (%) (Fibroblast [1]; 12 h, replicate 1): 27% and 39%
Population Normal (%) (Fibroblast [1]; 12 h, replicate 1): 88% and 86%
Population Pyknosed Nuclei (%) (Fibroblast [1]; 12 h, replicate 1): 25% and 22%
Total Cell Count (Fibroblast [1]; 12 h, replicate 1): 260 and 213
Population Apoptotic (%) (Fibroblast [1]; 12 h, replicate 2): 54% and 62%
Population Fragmented Nuclei (%) (Fibroblast [1]; 12 h, replicate 2): 66% and 44%
Population Healthy Nuclei (%) (Fibroblast [1]; 12 h, replicate 2): 20% and 40%
Population Hoechst High Intensity Objects (%) (Fibroblast [1]; 12 h, replicate 2): 29% and 31%
Population Membrane Permeable-Phenotype (%) (Fibroblast [1]; 12 h, replicate 2): 16% and 20%
Population Mitochondria Different-Phenotype (%) (Fibroblast [1]; 12 h, replicate 2): 33% and 35%
Population Mitotic Cells (%) (Fibroblast [1]; 12 h, replicate 2): 45% and 37%
Population Normal (%) (Fibroblast [1]; 12 h, replicate 2): 70% and 68%
Population Pyknosed Nuclei (%) (Fibroblast [1]; 12 h, replicate 2): 12% and 16%
Population Tubulin-Different-Phenotype (%) (Fibroblast [1]; 12 h, replicate 2): 50% and 80%
Total Cell Count (Fibroblast [1]; 12 h, replicate 2): 122 and 73
Population Apoptotic (%) (Fibroblast [1]; 24 h, replicate 1): 80% and 62%
Population Fragmented Nuclei (%) (Fibroblast [1]; 24 h, replicate 1): 24% and 21%
Population Healthy Nuclei (%) (Fibroblast [1]; 24 h, replicate 1): 47% and 56%
Population Hoechst High Intensity Objects (%) (Fibroblast [1]; 24 h, replicate 1): 16% and 15%
Population Mitotic Cells (%) (Fibroblast [1]; 24 h, replicate 1): 19% and 37%
Population Normal (%) (Fibroblast [1]; 24 h, replicate 1): 83% and 84%
Population Pyknosed Nuclei (%) (Fibroblast [1]; 24 h, replicate 1): 28% and 21%
Population Tubulin-Different-Phenotype (%) (Fibroblast [1]; 24 h, replicate 1): 83% and 28%
Total Cell Count (Fibroblast [1]; 24 h, replicate 1): 241 and 216
Population Apoptotic (%) (Fibroblast [1]; 24 h, replicate 2): 60% and 90%
Population Fragmented Nuclei (%) (Fibroblast [1]; 24 h, replicate 2): 66% and 57%
Population Healthy Nuclei (%) (Fibroblast [1]; 24 h, replicate 2): 20% and 26%
Population Hoechst High Intensity Objects (%) (Fibroblast [1]; 24 h, replicate 2): 36% and 25%
Population Membrane Permeable-Phenotype (%) (Fibroblast [1]; 24 h, replicate 2): 11% and 0%
Population Mitochondria Different-Phenotype (%) (Fibroblast [1]; 24 h, replicate 2): 29% and 22%
Population Normal (%) (Fibroblast [1]; 24 h, replicate 2): 63% and 75%
Population Pyknosed Nuclei (%) (Fibroblast [1]; 24 h, replicate 2): 12% and 15%
Population Tubulin-Different-Phenotype (%) (Fibroblast [1]; 24 h, replicate 2): 41%
Total Cell Count (Fibroblast [1]; 24 h, replicate 2): 128 and 92
Population Fragmented Nuclei (%) (HEK-293T [2]; 12 h, replicate 1): 16% and 13%
Population Healthy Nuclei (%) (HEK-293T [2]; 12 h, replicate 1): 34% and 63%
Population Hoechst High Intensity Objects (%) (HEK-293T [2]; 12 h, replicate 1): 16% and 9%
Population Membrane Permeable-Phenotype (%) (HEK-293T [2]; 12 h, replicate 1): 25% and 14%
Population Mitochondria Different-Phenotype (%) (HEK-293T [2]; 12 h, replicate 1): 32% and 12%
Population Mitotic Cells (%) (HEK-293T [2]; 12 h, replicate 1): 34% and 83%
Population Normal (%) (HEK-293T [2]; 12 h, replicate 1): 83% and 90%
Population Pyknosed Nuclei (%) (HEK-293T [2]; 12 h, replicate 1): 48% and 23%
Population Tubulin-Different-Phenotype (%) (HEK-293T [2]; 12 h, replicate 1): 86% and 41%
Total Cell Count (HEK-293T [2]; 12 h, replicate 1): 619 and 653
Population Fragmented Nuclei (%) (HEK-293T [2]; 12 h, replicate 2): 3% and 2%
Population Healthy Nuclei (%) (HEK-293T [2]; 12 h, replicate 2): 87% and 72%
Population Hoechst High Intensity Objects (%) (HEK-293T [2]; 12 h, replicate 2): 2% and 4%
Population Membrane Permeable-Phenotype (%) (HEK-293T [2]; 12 h, replicate 2): 16% and 17%
Population Mitotic Cells (%) (HEK-293T [2]; 12 h, replicate 2): 92% and 54%
Population Normal (%) (HEK-293T [2]; 12 h, replicate 2): 97% and 95%
Population Tubulin-Different-Phenotype (%) (HEK-293T [2]; 12 h, replicate 2): 59% and 98%
Total Cell Count (HEK-293T [2]; 12 h, replicate 2): 1524 and 975
Population Fragmented Nuclei (%) (HEK-293T [2]; 24 h, replicate 1): 19% and 9%
Population Healthy Nuclei (%) (HEK-293T [2]; 24 h, replicate 1): 29% and 77%
Population Hoechst High Intensity Objects (%) (HEK-293T [2]; 24 h, replicate 1): 16% and 7%
Population Membrane Permeable-Phenotype (%) (HEK-293T [2]; 24 h, replicate 1): 10% and 21%
Population Normal (%) (HEK-293T [2]; 24 h, replicate 1): 83% and 92%
Population Tubulin-Different-Phenotype (%) (HEK-293T [2]; 24 h, replicate 1): 85% and 66%
Total Cell Count (HEK-293T [2]; 24 h, replicate 1): 590 and 755
Population Healthy Nuclei (%) (HEK-293T [2]; 24 h, replicate 2): 79% and 66%
Population Hoechst High Intensity Objects (%) (HEK-293T [2]; 24 h, replicate 2): 3% and 6%
Population Mitotic Cells (%) (HEK-293T [2]; 24 h, replicate 2): 94% and 45%
Population Normal (%) (HEK-293T [2]; 24 h, replicate 2): 96% and 93%
Population Tubulin-Different-Phenotype (%) (HEK-293T [2]; 24 h, replicate 2): 67% and 98%
Total Cell Count (HEK-293T [2]; 24 h, replicate 2): 2348 and 996
Population Apoptotic (%) (U2OS [3]; 12 h, replicate 1): 25% and 23%
Population Fragmented Nuclei (%) (U2OS [3]; 12 h, replicate 1): 4%
Population Healthy Nuclei (%) (U2OS [3]; 12 h, replicate 1): 87% and 78%
Population Hoechst High Intensity Objects (%) (U2OS [3]; 12 h, replicate 1): 0% and 3%
Population Membrane Permeable-Phenotype (%) (U2OS [3]; 12 h, replicate 1): 46% and 55%
Population Mitochondria Different-Phenotype (%) (U2OS [3]; 12 h, replicate 1): 30% and 60%
Population Mitotic Cells (%) (U2OS [3]; 12 h, replicate 1): 75% and 76%
Population Normal (%) (U2OS [3]; 12 h, replicate 1): 99% and 96%
Population Pyknosed Nuclei (%) (U2OS [3]; 12 h, replicate 1): 7% and 16%
Population Tubulin-Different-Phenotype (%) (U2OS [3]; 12 h, replicate 1): 67%
Total Cell Count (U2OS [3]; 12 h, replicate 1): 108 and 233
Population Apoptotic (%) (U2OS [3]; 12 h, replicate 2): 37% and 56%
Population Fragmented Nuclei (%) (U2OS [3]; 12 h, replicate 2): 8% and 9%
Population Healthy Nuclei (%) (U2OS [3]; 12 h, replicate 2): 82% and 67%
Population Hoechst High Intensity Objects (%) (U2OS [3]; 12 h, replicate 2): 9% and 5%
Population Membrane Permeable-Phenotype (%) (U2OS [3]; 12 h, replicate 2): 53% and 49%
Population Mitotic Cells (%) (U2OS [3]; 12 h, replicate 2): 62% and 43%
Population Normal (%) (U2OS [3]; 12 h, replicate 2): 90% and 94%
Population Pyknosed Nuclei (%) (U2OS [3]; 12 h, replicate 2): 9% and 22%
Population Tubulin-Different-Phenotype (%) (U2OS [3]; 12 h, replicate 2): 61% and 100%
Total Cell Count (U2OS [3]; 12 h, replicate 2): 185
Population Apoptotic (%) (U2OS [3]; 24 h, replicate 1): 50% and 61%
Population Fragmented Nuclei (%) (U2OS [3]; 24 h, replicate 1): 8% and 6%
Population Healthy Nuclei (%) (U2OS [3]; 24 h, replicate 1): 85% and 70%
Population Hoechst High Intensity Objects (%) (U2OS [3]; 24 h, replicate 1): 5% and 3%
Population Membrane Permeable-Phenotype (%) (U2OS [3]; 24 h, replicate 1): 42% and 56%
Population Mitotic Cells (%) (U2OS [3]; 24 h, replicate 1): 50% and 38%
Population Normal (%) (U2OS [3]; 24 h, replicate 1): 95% and 96%
Population Tubulin-Different-Phenotype (%) (U2OS [3]; 24 h, replicate 1): 53%
Total Cell Count (U2OS [3]; 24 h, replicate 1): 140 and 230
Population Apoptotic (%) (U2OS [3]; 24 h, replicate 2): 95% and 37%
Population Fragmented Nuclei (%) (U2OS [3]; 24 h, replicate 2): 15% and 7%
Population Healthy Nuclei (%) (U2OS [3]; 24 h, replicate 2): 60% and 84%
Population Hoechst High Intensity Objects (%) (U2OS [3]; 24 h, replicate 2): 9% and 6%
Population Membrane Permeable-Phenotype (%) (U2OS [3]; 24 h, replicate 2): 74% and 40%
Population Mitochondria Different-Phenotype (%) (U2OS [3]; 24 h, replicate 2): 83% and 30%
Population Normal (%) (U2OS [3]; 24 h, replicate 2): 90% and 93%
Population Tubulin-Different-Phenotype (%) (U2OS [3]; 24 h, replicate 2): 100% and 40%
Total Cell Count (U2OS [3]; 24 h, replicate 2): 108 and 215
Growth Rate (HEK-293T [4]; [7]): 1
Growth Rate (HEK-293T [4]; [8]): 0
Growth Rate (HEK-293T [4]; [9]): 0
Growth Rate (HEK-293T [4]; [10]): 0
Growth Rate (HEK-293T [4]; [11]): 0
Growth Rate (Fibroblast [5]; [7]): 1
Growth Rate (Fibroblast [5]; [8]): 0
Growth Rate (Fibroblast [5]; [9]): 0
Growth Rate (Fibroblast [5]; [10]): 0
Growth Rate (Fibroblast [5]; [11]): 0
Growth Rate (U2OS [6]; 0 h, replicate number 2, timepoint 0 hours): 0
Growth Rate (U2OS [6]; [8]): 0
Growth Rate (U2OS [6]; [9]): 0
Growth Rate (U2OS [6]; [10]): 0
Growth Rate (U2OS [6]; [11]): 0
